# Activity calls are given as the source filed them. The rule behind the calls is not given here.
# What was measured:
# SGC-7901 [1] = assay: Induction of apoptosis in human SGC-7901 cells assessed as early apoptotic cells at 60 nM incubated for 48 hrs by annexin V-FITC and PI staining based flow cytometry analysis (reference value: 1.4 %); format: functional
# MGC-803 [2] = assay: Induction of cell cycle arrest in human MGC-803 cells assessed as increase in G2/M phase accumulation incubated for 24 hrs by PI staining based flow cytometry analysis; format: functional; details: dose 20-60 nM
# Outline: (§1)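 Cells in RPMI-1640/10% FBS at 37 °C, 5% CO2, exposed to 20, 40 and 60 nM for 24 h before flow cytometric cell-cycle distribution analysis.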
# SGC-7901 [3] = assay: Inhibition of tubulin polymerization in human SGC-7901 cells assessed as decrease in microtubule formation at 20 to 60 nmol/L by DAPI staining based microscopic analysis; format: cell-based; details: dose 20-60 nmol/L
# Outline: (§2)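 Cells cultured in RPMI-1640 with 10% FBS at 37 °C, 5% CO2, treated 48 h with 20, 40 and 60 nM; stained for β-tubulin (green) and nuclei (blue) and examined by microscopy.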
# MGC-803 [4] = assay: Induction of apoptosis in human MGC-803 cells assessed as upregulation of FADD at 20 to 60 nM incubated for 48 hrs by Western blot analysis; format: functional, cell-based; details: dose 20-60 nM
# Outline: (§3)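 Western blot on MGC-803 and SGC-7901 cells given 20, 40 and 60 nM compound or DMSO for 48 h. Denatured lysates were run on SDS-PAGE and transferred to PVDF, then probed with primary and secondary antibodies to detect apoptosis-related proteins.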
# MGC-803 [5] = assay: Induction of apoptosis in human MGC-803 cells assessed as upregulation of Noxa at 20 to 60 nM incubated for 48 hrs by Western blot analysis; format: functional, cell-based; details: dose 20-60 nM; outline: as §3
# SGC-7901 [6] = assay: Induction of apoptosis in human SGC-7901 cells assessed as downregulation of Mcl-1 at 20 to 60 nM incubated for 48 hrs by Western blot analysis; format: functional, cell-based; details: dose 20-60 nM; outline: as §3
# SGC-7901 [7] = assay: Inhibition of tubulin polymerization in human SGC-7901 cells assessed as increase in multiple nucleus formation at 20 to 60 nmol/L by DAPI staining based microscopic analysis; format: cell-based; details: dose 20-60 nmol/L; outline: as §2
# MGC-803 [8] = assay: Displacement of EBI from beta-tubulin in human MGC-803 cells assessed as reduction in tubulin adduct formation incubated for 2 hrs followed by EBI addition and measured after 2 hrs by Western blot analysis; format: cell-based; details: dose 0.25-2.5 µM, time 4.0 hrs
# Outline: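 EBI competition assay. […] EBI was then added at […] as printed for another 2 h. Harvested cells were immunoblotted with anti-β-tubulin antibody to detect β-tubulin and the alkylated β-tubulin adduct.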
# SGC-7901 [9] = assay: Induction of apoptosis in human SGC-7901 cells assessed as increase in caspase-3 cleavage at 20 to 60 nM incubated for 48 hrs by Western blot analysis; format: functional, cell-based; details: dose 20-60 nM
# Outline: (§4)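 Cells grown in RPMI-1640 with 10% FBS, penicillin/streptomycin at 37 °C, 5% CO2. Exposure to 20, 40 or 60 nM for 48 h alongside DMSO control. Lysates denatured, resolved by SDS-PAGE, transferred to PVDF, blocked, then probed with primary and secondary antibodies.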
# SGC-7901 [10] = assay: Activation of Hippo signaling pathway in human SGC-7901 cells assessed as decrease in Bcl-2 expression incubated for 48 hrs by Western blot analysis; format: cell-based; details: filed as activator, dose 20-60 nM
# Outline: (§5)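 Western blot on gastric cancer cells exposed to compound or DMSO at 20, 40 and 60 nM for 48 h. Cells were lysed, then the denatured lysates were separated by SDS-PAGE and transferred to PVDF. Membranes were blocked and probed with primary and then secondary antibodies. Hippo pathway proteins were detected.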
# SGC-7901 [11] = assay: Activation of Hippo signaling pathway in human SGC-7901 cells assessed as downregulation of YAP at 20 to 60 nM incubated for 48 hrs by Western blot analysis; format: cell-based; details: filed as activator, dose 20-60 nM; outline: as §5
# SGC-7901 [12] = assay: Induction of apoptosis in human SGC-7901 cells assessed as downregulation of XIAP at 20 to 60 nM incubated for 48 hrs by Western blot analysis; format: functional, cell-based; details: dose 20-60 nM; outline: as §3
# MGC-803 [13] = assay: Induction of apoptosis in human MGC-803 cells assessed as increase in caspase-3 cleavage at 20 to 60 nM incubated for 48 hrs by Western blot analysis; format: functional, cell-based; details: dose 20-60 nM; outline: as §3
# SGC-7901 [14] = assay: Induction of cell cycle arrest in human SGC-7901 cells assessed as increase in G2/M phase accumulation incubated for 24 hrs by PI staining based flow cytometry analysis; format: functional; details: dose 20-60 nM; outline: as §1
# SGC-7901 [15] = assay: Induction of apoptosis in human SGC-7901 cells assessed as increase in caspase-9 cleavage at 20 to 60 nM incubated for 48 hrs by Western blot analysis; format: functional, cell-based; details: dose 20-60 nM; outline: as §4
# SGC-7901 [16] = assay: Induction of apoptosis in human SGC-7901 cells assessed as upregulation of Bax at 20 to 60 nM incubated for 48 hrs by Western blot analysis; format: functional, cell-based; details: dose 20-60 nM; outline: as §4
# MGC-803 [17] = assay: Inhibition of tubulin polymerization in human MGC-803 cells assessed as decrease in filamentous structure at 20 to 60 nmol/L by DAPI staining based microscopic analysis; format: cell-based; details: dose 20-60 nmol/L; outline: as §2
# MGC-803 [18] = assay: Activation of Hippo signaling pathway in human […] cells assessed as downregulation of TEAD at 20 to 60 nM incubated for 48 hrs by Western blot analysis; format: cell-based; details: filed as activator, dose 20-60 nM; outline: as §5
# SGC-7901 [19] = assay: Induction of cell cycle arrest in human SGC-7901 cells assessed as upregulation of Histone-H3 Ser10 at 20 to 60 nM incubated for 48 hrs by Western blot analysis; format: functional, cell-based; details: dose 20-60 nM; outline: as §4
# MGC-803 [20] = assay: Induction of apoptosis in human MGC-803 cells assessed as downregulation of Mcl-1 at 20 to 60 nM incubated for 48 hrs by Western blot analysis; format: functional, cell-based; details: dose 20-60 nM; outline: as §3
# MGC-803 [21] = assay: Antiproliferative activity against human MGC-803 cells assessed as reduction in cell viability at 60 nmol/L incubated for 48 hrs by MTT assay relative to control; format: functional
# Outline: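 MTT viability in gastric cell lines grown in RPMI-1640 with 10% FBS at 37 °C, 5% CO2. Compound at 20, 40 and 60 nM for 48 h, starting 24 h after seeding 5,000 cells per well. MTT for 4 h, formazan dissolved in DMSO, absorbance at 490 nm. Inhibition expressed relative to control.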
# MGC-803 [22] = assay: Induction of apoptosis in human MGC-803 cells assessed as upregulation of Bax at 20 to 60 nM incubated for 48 hrs by Western blot analysis; format: functional, cell-based; details: dose 20-60 nM; outline: as §3
# MGC-803 [23] = assay: Induction of apoptosis in human MGC-803 cells assessed as upregulation of Bak at 20 to 60 nM incubated for 48 hrs by Western blot analysis; format: functional, cell-based; details: dose 20-60 nM; outline: as §3
# HCT-116 = assay: Antiproliferative activity against human HCT-116 cells assessed as reduction in cell viability incubated for 48 hrs by MTT assay; format: functional, cell-based; details: HCT-116, 48 h
# Outline: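 MTT assay. 5,000 cells per well in RPMI-1640 with 10% FBS and penicillin/streptomycin at 37 °C, 5% CO2. Compound added 24 h after seeding and left for 48 h. MTT was then added for 4 h at 37 °C, formazan dissolved in DMSO and absorbance read at 490 nm. IC50 calculated from three independent experiments.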
# MGC-803 [24] = assay: Induction of apoptosis in human MGC-803 cells assessed as early apoptotic cells at 60 nM incubated for 48 hrs by annexin V-FITC and PI staining based flow cytometry analysis (reference value: 2.9 %); format: functional
# SGC-7901 [25] = assay: Activation of Hippo signaling pathway in human SGC-7901 cells assessed as increase in MST1/2 phosphorylation at 20 to 60 nM incubated for 48 hrs by Western blot analysis; format: cell-based; details: filed as activator, dose 20-60 nM; outline: as §5
smiles,measurement,setting,value
COc1ccc(CN(C(=O)CSc2nc3ccccc3s2)c2cc(OC)c(OC)c(OC)c2)cc1O,Activity,SGC-7901 [1],19.1%
same,Activity,MGC-803 [2],Dose-dependent effect
same,Activity,SGC-7901 [3],Active
same,Activity,MGC-803 [4],Active
same,Activity,MGC-803 [5],Active
same,Activity,SGC-7901 [6],Active
same,Activity,SGC-7901 [7],Active
same,inhibition,MGC-803 [8],Dose-dependent effect
same,Activity,SGC-7901 [9],Active
same,Activity,SGC-7901 [10],Dose-dependent effect
same,Activity,SGC-7901 [11],Active
same,Activity,SGC-7901 [12],Active
same,Activity,MGC-803 [13],Active
same,Activity,SGC-7901 [14],Dose-dependent effect
same,Activity,SGC-7901 [15],Active
same,Activity,SGC-7901 [16],Active
same,Activity,MGC-803 [17],Active
same,Activity,MGC-803 [18],Active
same,Activity,SGC-7901 [19],Active
same,Activity,MGC-803 [20],Active
same,inhibition at 0.06 µM,MGC-803 [21],72%
same,Activity,MGC-803 [22],Active
same,Activity,MGC-803 [23],Active
same,IC50,HCT-116,182 nM
same,Activity,MGC-803 [24],43%
same,Activity,SGC-7901 [25],Active

# From ChEMBL document CHEMBL4765386, “Discovery of tertiary amide derivatives incorporating benzothiazole moiety as anti-gastric cancer agents in vitro via inhibiting tubulin polymerization and activating the Hippo signaling pathway” (Eur J Med Chem, 2020)
